# Substitutions are numbered along the chain they refer to.
# Assays:
# Details in all cases: stereoisomer not certain
# OR5AC2 (Homo sapiens) = biological target: T1, OR5AC2 (Homo sapiens) (UniProt Q9NZP5)
# T1 sequence (whole entry): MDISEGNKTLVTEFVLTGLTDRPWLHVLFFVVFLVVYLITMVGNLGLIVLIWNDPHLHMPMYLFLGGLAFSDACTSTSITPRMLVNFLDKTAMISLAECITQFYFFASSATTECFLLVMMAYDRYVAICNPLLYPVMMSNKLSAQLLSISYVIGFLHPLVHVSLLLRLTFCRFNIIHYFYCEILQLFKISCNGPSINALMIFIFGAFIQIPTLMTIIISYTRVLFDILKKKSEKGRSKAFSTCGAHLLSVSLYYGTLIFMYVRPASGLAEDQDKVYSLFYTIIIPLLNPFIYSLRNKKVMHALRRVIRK
# How it was run: (§1)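 Transient luciferase assays in mammalian cell lines were common, though methods varied by source. The values come from published papers and their supplementary material, with extra details from the original authors when needed. Responsive refers to a measured signal the original authors judged statistically different from baseline, and non-responsive (inactive) to the remainder.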
# OR56B4 (Homo sapiens) = biological target: T2, OR56B4 (Homo sapiens) (UniProt Q8NH76)
# T2 sequence (whole entry): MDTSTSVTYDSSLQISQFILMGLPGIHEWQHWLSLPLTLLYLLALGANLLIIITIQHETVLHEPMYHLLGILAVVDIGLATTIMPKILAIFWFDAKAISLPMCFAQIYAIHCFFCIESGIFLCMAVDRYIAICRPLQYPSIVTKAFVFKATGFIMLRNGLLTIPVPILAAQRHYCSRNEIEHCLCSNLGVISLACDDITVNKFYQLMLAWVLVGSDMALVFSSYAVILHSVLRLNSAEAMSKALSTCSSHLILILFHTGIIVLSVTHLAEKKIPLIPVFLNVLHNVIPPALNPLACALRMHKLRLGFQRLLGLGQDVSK
# How it was run: as §1
# OR5A1 (Homo sapiens) = biological target: T3, OR5A1 (Homo sapiens) (UniProt Q8NGJ0)
# T3 sequence (whole entry): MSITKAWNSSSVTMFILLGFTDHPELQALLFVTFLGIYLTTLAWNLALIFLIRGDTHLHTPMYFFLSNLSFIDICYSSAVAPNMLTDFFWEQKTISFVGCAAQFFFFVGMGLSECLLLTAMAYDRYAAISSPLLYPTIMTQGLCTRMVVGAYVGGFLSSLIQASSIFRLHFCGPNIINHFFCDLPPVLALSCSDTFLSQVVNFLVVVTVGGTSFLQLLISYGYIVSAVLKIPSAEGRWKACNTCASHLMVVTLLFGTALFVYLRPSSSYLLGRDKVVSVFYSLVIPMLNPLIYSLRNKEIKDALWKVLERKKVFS
# How it was run: as §1
# OR5A1 D183N = tested on: T4, OR5A1 D183N
# T4 sequence (whole entry): T3 sequence (whole entry) with D183N
# How it was run: as §1
# OR5A2 (Homo sapiens) = biological target: T5, OR5A2 (Homo sapiens) (UniProt Q8NGI9)
# T5 sequence (whole entry): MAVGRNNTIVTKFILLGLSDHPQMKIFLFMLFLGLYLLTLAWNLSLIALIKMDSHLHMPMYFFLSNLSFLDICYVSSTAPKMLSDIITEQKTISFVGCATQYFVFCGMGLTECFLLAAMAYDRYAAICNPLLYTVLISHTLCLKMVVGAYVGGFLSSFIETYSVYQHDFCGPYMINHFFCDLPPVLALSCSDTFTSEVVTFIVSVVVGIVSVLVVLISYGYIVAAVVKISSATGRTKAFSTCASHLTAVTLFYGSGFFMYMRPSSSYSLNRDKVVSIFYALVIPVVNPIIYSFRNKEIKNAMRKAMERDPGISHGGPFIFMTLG
# How it was run: as §1
# OR5AK2 (Homo sapiens) = biological target: T6, OR5AK2 (Homo sapiens) (UniProt Q8NH90)
# T6 sequence (whole entry): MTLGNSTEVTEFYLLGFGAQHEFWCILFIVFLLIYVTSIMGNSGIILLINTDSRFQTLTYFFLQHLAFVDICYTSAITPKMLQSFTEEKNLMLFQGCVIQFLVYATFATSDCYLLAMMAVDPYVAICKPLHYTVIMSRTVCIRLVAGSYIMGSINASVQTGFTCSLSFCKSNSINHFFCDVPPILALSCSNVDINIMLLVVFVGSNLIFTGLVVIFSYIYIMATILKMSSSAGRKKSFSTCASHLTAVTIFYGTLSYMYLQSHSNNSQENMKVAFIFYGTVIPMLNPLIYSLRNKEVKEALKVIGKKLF
# How it was run: as §1
# OR5AN1 (Homo sapiens) = biological target: T7, OR5AN1 (Homo sapiens) (UniProt Q8NGI8)
# T7 sequence (whole entry): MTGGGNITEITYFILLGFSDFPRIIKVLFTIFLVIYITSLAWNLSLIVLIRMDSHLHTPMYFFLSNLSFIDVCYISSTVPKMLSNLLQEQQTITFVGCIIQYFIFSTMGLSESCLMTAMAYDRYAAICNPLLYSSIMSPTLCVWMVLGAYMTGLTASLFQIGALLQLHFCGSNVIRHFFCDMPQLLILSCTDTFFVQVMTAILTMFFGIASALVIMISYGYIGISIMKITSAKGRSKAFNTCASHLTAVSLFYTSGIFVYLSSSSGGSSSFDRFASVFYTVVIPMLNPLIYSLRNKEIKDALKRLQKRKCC
# How it was run: as §1
# OR5AP2 (Homo sapiens) = biological target: T8, OR5AP2 (Homo sapiens) (UniProt Q8NGF4)
# T8 sequence (whole entry): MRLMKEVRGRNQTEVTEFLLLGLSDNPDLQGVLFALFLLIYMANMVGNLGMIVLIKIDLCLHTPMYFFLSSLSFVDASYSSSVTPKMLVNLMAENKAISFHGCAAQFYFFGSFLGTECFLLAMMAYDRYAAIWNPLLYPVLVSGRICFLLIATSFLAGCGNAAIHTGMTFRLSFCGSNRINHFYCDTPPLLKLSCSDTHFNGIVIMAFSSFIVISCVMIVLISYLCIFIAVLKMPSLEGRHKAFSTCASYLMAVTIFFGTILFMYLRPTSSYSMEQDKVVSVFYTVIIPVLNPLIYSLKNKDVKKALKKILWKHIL
# How it was run: as §1
# OR5AC1 (Homo sapiens) = OR5AC1 (Homo sapiens) (UniProt P0C628)
# OR5AC1 (Homo sapiens), sequence (P0C628 whole entry): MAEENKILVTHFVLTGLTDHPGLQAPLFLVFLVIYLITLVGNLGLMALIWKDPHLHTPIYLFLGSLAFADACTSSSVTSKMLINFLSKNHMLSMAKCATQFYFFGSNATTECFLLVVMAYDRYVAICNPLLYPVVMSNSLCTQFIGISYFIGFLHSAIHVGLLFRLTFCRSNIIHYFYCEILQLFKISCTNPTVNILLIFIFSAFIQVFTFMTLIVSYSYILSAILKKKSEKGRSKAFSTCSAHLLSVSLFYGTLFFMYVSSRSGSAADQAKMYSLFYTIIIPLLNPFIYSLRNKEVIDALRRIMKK
# How it was run: as §1
# OR5AL1 (Homo sapiens) = OR5AL1 (Homo sapiens) (UniProt P0C617)
# OR5AL1 (Homo sapiens), sequence (P0C617 whole entry): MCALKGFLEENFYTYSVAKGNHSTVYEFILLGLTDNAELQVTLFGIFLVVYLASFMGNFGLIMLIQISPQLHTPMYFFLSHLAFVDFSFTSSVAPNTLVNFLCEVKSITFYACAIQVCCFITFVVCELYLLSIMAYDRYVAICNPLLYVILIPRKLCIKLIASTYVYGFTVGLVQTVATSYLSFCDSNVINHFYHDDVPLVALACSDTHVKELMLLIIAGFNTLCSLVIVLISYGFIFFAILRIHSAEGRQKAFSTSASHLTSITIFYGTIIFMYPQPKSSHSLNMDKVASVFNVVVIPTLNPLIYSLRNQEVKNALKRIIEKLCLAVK
# How it was run: as §1
# 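Further: active if original authors judged signal statistically different from baseline.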
smiles,measurement,setting,value
C=CC(C)(CCC=C(C)C)OC(C)=O (configuration not stated),odorant receptor agonist call,OR5AC2 (Homo sapiens),inactive
CCC1OC(=O)C(O)=C1C (configuration not stated),odorant receptor agonist call,OR56B4 (Homo sapiens),inactive
same,odorant receptor agonist call,OR5A1 (Homo sapiens),inactive
same,odorant receptor agonist call,OR5A1 D183N,inactive
same,odorant receptor agonist call,OR5A2 (Homo sapiens),inactive
same,odorant receptor agonist call,OR5AC2 (Homo sapiens),inactive
same,odorant receptor agonist call,OR5AK2 (Homo sapiens),inactive
same,odorant receptor agonist call,OR5AN1 (Homo sapiens),inactive
same,odorant receptor agonist call,OR5AP2 (Homo sapiens),inactive
Cc1cnc(C)c(C)n1,odorant receptor agonist call,OR56B4 (Homo sapiens),inactive
same,odorant receptor agonist call,OR5A1 (Homo sapiens),inactive
same,odorant receptor agonist call,OR5A1 D183N,inactive
same,odorant receptor agonist call,OR5A2 (Homo sapiens),inactive
same,odorant receptor agonist call,OR5AC2 (Homo sapiens),inactive
same,odorant receptor agonist call,OR5AK2 (Homo sapiens),inactive
same,odorant receptor agonist call,OR5AN1 (Homo sapiens),inactive
same,odorant receptor agonist call,OR5AP2 (Homo sapiens),inactive
COC1CC2CC1C1CC(C=O)CC21 (configuration not stated),odorant receptor agonist call,OR5AC2 (Homo sapiens),inactive
CCCCCC(=O)C(C)C(C)=O (configuration not stated),odorant receptor agonist call,OR56B4 (Homo sapiens),inactive
same,odorant receptor agonist call,OR5A1 (Homo sapiens),inactive
same,odorant receptor agonist call,OR5A2 (Homo sapiens),inactive
same,odorant receptor agonist call,OR5AC2 (Homo sapiens),inactive
same,odorant receptor agonist call,OR5AK2 (Homo sapiens),inactive
same,odorant receptor agonist call,OR5AN1 (Homo sapiens),inactive
same,odorant receptor agonist call,OR5AP2 (Homo sapiens),inactive
CC1CC(C)(c2ccccc2)CO1 (configuration not stated),odorant receptor agonist call,OR5AC2 (Homo sapiens),inactive
CC(C)=CCCC(C)CC=O (configuration not stated),odorant receptor agonist call,OR5AC2 (Homo sapiens),inactive
CC1CCCCCCCCCCCCC(=O)C1 (configuration not stated),odorant receptor agonist call,OR56B4 (Homo sapiens),inactive
same,odorant receptor agonist call,OR5A1 (Homo sapiens),inactive
same,odorant receptor agonist call,OR5A2 (Homo sapiens),inactive
same,odorant receptor agonist call,OR5AC1 (Homo sapiens),inactive
same,odorant receptor agonist call,OR5AC2 (Homo sapiens),inactive
same,odorant receptor agonist call,OR5AK2 (Homo sapiens),inactive
same,odorant receptor agonist call,OR5AL1 (Homo sapiens),inactive
same,odorant receptor agonist call,OR5AN1 (Homo sapiens),active
same,odorant receptor agonist call,OR5AP2 (Homo sapiens),inactive
CC1=C(O)C(=O)C(C)O1 (configuration not stated),odorant receptor agonist call,OR56B4 (Homo sapiens),inactive
same,odorant receptor agonist call,OR5A1 (Homo sapiens),inactive
same,odorant receptor agonist call,OR5A1 D183N,inactive
same,odorant receptor agonist call,OR5A2 (Homo sapiens),inactive
same,odorant receptor agonist call,OR5AC2 (Homo sapiens),inactive
same,odorant receptor agonist call,OR5AK2 (Homo sapiens),inactive
same,odorant receptor agonist call,OR5AN1 (Homo sapiens),inactive
same,odorant receptor agonist call,OR5AP2 (Homo sapiens),inactive
CCCCCC(S)C(C)CO (configuration not stated),odorant receptor agonist call,OR56B4 (Homo sapiens),inactive
same,odorant receptor agonist call,OR5A1 (Homo sapiens),inactive
same,odorant receptor agonist call,OR5A2 (Homo sapiens),inactive
same,odorant receptor agonist call,OR5AC2 (Homo sapiens),inactive
same,odorant receptor agonist call,OR5AK2 (Homo sapiens),inactive
same,odorant receptor agonist call,OR5AN1 (Homo sapiens),inactive
same,odorant receptor agonist call,OR5AP2 (Homo sapiens),inactive
C=CC(C)(O)CCC=C(C)CCC=C(C)C (configuration not stated),odorant receptor agonist call,OR5AC2 (Homo sapiens),inactive
CCC(S)C(C)CO (configuration not stated),odorant receptor agonist call,OR56B4 (Homo sapiens),inactive
same,odorant receptor agonist call,OR5A1 (Homo sapiens),inactive
same,odorant receptor agonist call,OR5A2 (Homo sapiens),inactive
same,odorant receptor agonist call,OR5AC2 (Homo sapiens),inactive
same,odorant receptor agonist call,OR5AK2 (Homo sapiens),inactive
same,odorant receptor agonist call,OR5AN1 (Homo sapiens),inactive
same,odorant receptor agonist call,OR5AP2 (Homo sapiens),inactive
CC1=NC(C)C(C)S1 (configuration not stated),odorant receptor agonist call,OR56B4 (Homo sapiens),inactive
same,odorant receptor agonist call,OR5A1 (Homo sapiens),inactive
same,odorant receptor agonist call,OR5A1 D183N,inactive
same,odorant receptor agonist call,OR5A2 (Homo sapiens),inactive
same,odorant receptor agonist call,OR5AC2 (Homo sapiens),inactive
same,odorant receptor agonist call,OR5AK2 (Homo sapiens),inactive
same,odorant receptor agonist call,OR5AN1 (Homo sapiens),inactive
same,odorant receptor agonist call,OR5AP2 (Homo sapiens),inactive
CCCC(S)CCOC(C)=O (configuration not stated),odorant receptor agonist call,OR56B4 (Homo sapiens),inactive
same,odorant receptor agonist call,OR5A1 (Homo sapiens),inactive
same,odorant receptor agonist call,OR5A1 D183N,inactive
same,odorant receptor agonist call,OR5A2 (Homo sapiens),inactive
same,odorant receptor agonist call,OR5AC2 (Homo sapiens),inactive
same,odorant receptor agonist call,OR5AK2 (Homo sapiens),inactive
same,odorant receptor agonist call,OR5AN1 (Homo sapiens),inactive
same,odorant receptor agonist call,OR5AP2 (Homo sapiens),inactive
CCCCC1CCC(=O)O1 (configuration not stated),odorant receptor agonist call,OR5AC2 (Homo sapiens),inactive
CC(=O)C=CC1=C(C)CCCC1(C)C,odorant receptor agonist call,OR5AC2 (Homo sapiens),inactive
